In ChEMBL document CHEMBL1134307, “trans-4-[4-(Methoxyphenyl)cyclohexyl]-1-arylpiperazines: a new class of potent and selective 5-HT(1A) receptor ligands as conformationally constrained analogues of 4-[3-(5-methoxy-1,2,3,4-tetrahydronaphthalen-1-yl)propyl]-1-arylpiperazines” (J Med Chem, 2001):

Tests used:
[1] = biological target: T1, Alpha-1D adrenergic receptor (Homo sapiens, UniProt P25100); test: Binding affinity towarda alpha-1D adrenergic receptor
T1 sequence (P25100 whole entry): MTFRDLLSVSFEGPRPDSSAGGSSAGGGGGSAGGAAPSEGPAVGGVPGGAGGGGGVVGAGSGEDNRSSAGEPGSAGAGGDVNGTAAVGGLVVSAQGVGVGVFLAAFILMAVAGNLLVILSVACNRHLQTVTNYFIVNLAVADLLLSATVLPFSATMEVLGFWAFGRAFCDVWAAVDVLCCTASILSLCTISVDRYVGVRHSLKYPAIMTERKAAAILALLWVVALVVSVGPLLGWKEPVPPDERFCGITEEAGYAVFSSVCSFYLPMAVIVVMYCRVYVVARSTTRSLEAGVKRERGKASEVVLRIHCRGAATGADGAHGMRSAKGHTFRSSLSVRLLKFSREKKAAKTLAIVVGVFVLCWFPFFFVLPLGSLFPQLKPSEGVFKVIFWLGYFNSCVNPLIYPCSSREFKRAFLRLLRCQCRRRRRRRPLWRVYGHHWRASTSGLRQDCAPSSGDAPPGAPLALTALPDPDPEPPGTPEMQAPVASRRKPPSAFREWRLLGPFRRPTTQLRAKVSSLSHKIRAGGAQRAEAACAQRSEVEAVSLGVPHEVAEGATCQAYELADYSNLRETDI
Procedure, shortened: (§1)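 Membranes from CHO cells stably expressing each human α1-adrenoceptor subtype, incubated in 50 mM Tris pH 7.4 with 0.2 nM [3H]prazosin and competing drugs (1 pM–10 µM), 30 min at 25 °C. Nonspecific binding with 10 µM phentolamine. Stopped with ice-cold Tris and filtration through 0.2% PEI-pretreated filters.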

[2] = biological target: T2, Alpha-1B adrenergic receptor (Homo sapiens, UniProt P35368); test: Binding affinity was determined on human cloned alpha-1B adrenergic receptor; procedure, shortened: as §1
T2 sequence (P35368 whole entry): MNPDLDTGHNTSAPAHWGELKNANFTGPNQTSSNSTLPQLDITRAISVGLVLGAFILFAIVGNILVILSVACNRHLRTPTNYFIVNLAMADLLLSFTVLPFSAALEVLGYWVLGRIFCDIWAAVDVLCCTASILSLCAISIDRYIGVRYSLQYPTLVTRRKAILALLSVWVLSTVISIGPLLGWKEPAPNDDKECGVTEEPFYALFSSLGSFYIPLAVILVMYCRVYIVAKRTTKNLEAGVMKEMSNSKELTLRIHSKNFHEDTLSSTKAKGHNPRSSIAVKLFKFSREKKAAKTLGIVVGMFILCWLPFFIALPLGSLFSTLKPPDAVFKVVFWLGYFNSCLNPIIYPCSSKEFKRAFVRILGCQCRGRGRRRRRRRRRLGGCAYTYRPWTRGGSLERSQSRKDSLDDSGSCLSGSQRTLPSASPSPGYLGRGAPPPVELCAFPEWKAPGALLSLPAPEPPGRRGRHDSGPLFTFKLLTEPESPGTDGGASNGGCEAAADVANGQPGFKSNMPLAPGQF

[3] = biological target: T3, 5-hydroxytryptamine receptor 1A (Homo sapiens, UniProt P08908); test: Binding affinity on human cloned 5-hydroxytryptamine 1A receptor transfected in human cell lines(He La)
T3 sequence (P08908 whole entry): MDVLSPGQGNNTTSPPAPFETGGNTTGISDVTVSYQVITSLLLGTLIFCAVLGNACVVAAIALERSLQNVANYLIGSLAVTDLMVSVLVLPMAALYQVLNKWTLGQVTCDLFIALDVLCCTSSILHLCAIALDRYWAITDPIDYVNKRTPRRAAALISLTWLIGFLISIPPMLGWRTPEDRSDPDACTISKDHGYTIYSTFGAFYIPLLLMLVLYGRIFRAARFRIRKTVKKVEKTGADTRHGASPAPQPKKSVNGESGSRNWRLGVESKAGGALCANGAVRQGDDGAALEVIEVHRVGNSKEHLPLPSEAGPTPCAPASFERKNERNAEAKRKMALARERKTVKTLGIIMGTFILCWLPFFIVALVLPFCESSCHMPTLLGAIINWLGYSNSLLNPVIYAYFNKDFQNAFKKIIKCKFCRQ
Procedure, shortened: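 HeLa cells stably expressing human 5-HT1A (genomic clone G-21), grown in DMEM with 10% FCS. […] Nonspecific binding with 10 µM 5-HT. Filtration through PEI-pretreated filters.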

[4] = biological target: D(2) dopamine receptor (Rattus norvegicus, UniProt P61169); test: Binding affinity towards dopamine receptor D2 in rat striatal membranes; format: cell membranes, Striatum, Membrane
Chain of D(2) dopamine receptor (P61169 whole entry): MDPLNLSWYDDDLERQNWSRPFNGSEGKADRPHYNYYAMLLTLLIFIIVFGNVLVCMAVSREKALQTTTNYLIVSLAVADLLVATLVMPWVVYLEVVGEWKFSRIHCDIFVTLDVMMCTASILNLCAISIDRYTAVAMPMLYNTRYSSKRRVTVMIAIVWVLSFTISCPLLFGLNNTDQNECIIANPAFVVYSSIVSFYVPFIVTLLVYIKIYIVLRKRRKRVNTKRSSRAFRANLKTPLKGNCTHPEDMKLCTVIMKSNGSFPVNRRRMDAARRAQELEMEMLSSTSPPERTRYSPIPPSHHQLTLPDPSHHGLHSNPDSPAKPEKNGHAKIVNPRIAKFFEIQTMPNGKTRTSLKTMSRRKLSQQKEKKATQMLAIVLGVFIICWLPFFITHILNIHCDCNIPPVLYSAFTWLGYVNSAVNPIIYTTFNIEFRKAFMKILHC

[5] = biological target: T4, Alpha-1A adrenergic receptor (Homo sapiens, UniProt P35348); test: Binding affinity was determined on human cloned Alpha-1A adrenoceptor; procedure, shortened: as §1
T4 sequence (P35348 whole entry): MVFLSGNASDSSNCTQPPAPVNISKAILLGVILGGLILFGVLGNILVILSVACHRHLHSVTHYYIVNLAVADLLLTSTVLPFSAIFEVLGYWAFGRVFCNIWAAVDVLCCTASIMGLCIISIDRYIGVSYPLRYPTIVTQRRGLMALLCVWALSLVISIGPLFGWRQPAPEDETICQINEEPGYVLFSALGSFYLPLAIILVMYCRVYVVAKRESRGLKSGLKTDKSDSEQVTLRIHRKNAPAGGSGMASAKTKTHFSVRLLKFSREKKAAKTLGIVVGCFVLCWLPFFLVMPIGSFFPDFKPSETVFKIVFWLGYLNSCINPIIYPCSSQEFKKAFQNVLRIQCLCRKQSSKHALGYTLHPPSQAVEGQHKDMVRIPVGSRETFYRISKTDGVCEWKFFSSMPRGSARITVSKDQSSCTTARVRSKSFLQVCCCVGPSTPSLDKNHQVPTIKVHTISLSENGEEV

[6] = biological target: T5, 5-hydroxytryptamine receptor 1A (Rattus norvegicus, UniProt P19327); test: Binding was determined on 5-hydroxytryptamine 1A receptor in rat hippocampal membranes; format: cell membranes, Hippocampus
T5 sequence (P19327 whole entry): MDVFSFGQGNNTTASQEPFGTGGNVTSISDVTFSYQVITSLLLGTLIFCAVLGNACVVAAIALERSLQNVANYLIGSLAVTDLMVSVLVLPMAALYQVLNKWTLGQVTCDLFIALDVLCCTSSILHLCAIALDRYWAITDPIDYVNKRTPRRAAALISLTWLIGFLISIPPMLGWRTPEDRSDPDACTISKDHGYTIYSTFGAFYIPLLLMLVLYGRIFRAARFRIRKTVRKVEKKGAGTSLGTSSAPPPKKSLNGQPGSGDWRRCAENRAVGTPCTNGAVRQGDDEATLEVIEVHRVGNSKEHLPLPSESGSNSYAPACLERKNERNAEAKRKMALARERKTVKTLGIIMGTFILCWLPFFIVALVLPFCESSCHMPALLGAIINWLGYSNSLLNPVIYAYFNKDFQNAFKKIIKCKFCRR
Procedure, shortened: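 Hippocampus from male Wistar Hannover rats, homogenized in 50 mM Tris pH 7.6, washed, and preincubated 10 min at 37 °C. Ki given as mean ± SEM.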

Ki [1] [nM]	Ki [2] [nM]	Ki [3] [nM]	Ki [4] [nM]	Ki [5] [nM]	Ki [6] [nM]	SMILES
142	332	3.77	586	201	17	COc1cccc(C2CCC(NCCOc3ccccn3)CC2)c1 (stereo in doubt)
5.95	7.88		117	0.33	0.48	COc1cccc2c1CCCC2CCCN1CCN(c2ccccn2)CC1 (stereo unspecified)
118	53.1	0.2	2190	33	0.028	COc1cccc(C2CCC(N3CCN(c4ccccn4)CC3)CC2)c1 (trans isomer)
4.49	43.3	0.21	60	4.98	0.02	COc1cccc(C2CCC(N3CCN(c4ccccc4OC)CC3)CC2)c1 (stereo in doubt; trans)

Second part, the molecule before the results:

SMILES	Ki [1] [nM]	Ki [2] [nM]	Ki [3] [nM]	Ki [4] [nM]	Ki [5] [nM]	Ki [6] [nM]
COc1cccc2c(CCCNCCOc3ccccn3)cccc12	83.2	270	0.86	378	14.6	0.19
COc1cccc2c(CCCN3CCN(c4ccccn4)CC3)cccc12	12.6	4.21	3	450	1.62	0.38
COc1cccc2c1CCCC2CCCNCCOc1ccccn1 (stereo unspecified)	12.7	26.4	0.23	> 850	0.55	0.54
